Screening results: PubChem, Broad Institute
Rows were chosen to be rich in hits. Some 2.6% of all compounds tested hit in one or more screens of this group.
E-sel inducer: induces E-selectin expression in human endothelial cells; HUVEC E-selectin immunofluorescence imaging; normalized: neutral wells 0, TNF-alpha wells 100; activation, % at 7.58 µM; hit rate 0.37% among 260,000; AID 686992;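 active = mean E-selectin-positive cell signal at least 10% of the positive control, reached in at least 60% of replicates, without over 20% cell loss; inconclusive = no rule given, readout overlaps actives, possibly toxicity-flagged; inactive = the rest, including those meeting only one limit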
Target sequence (P16581 whole entry, looked up): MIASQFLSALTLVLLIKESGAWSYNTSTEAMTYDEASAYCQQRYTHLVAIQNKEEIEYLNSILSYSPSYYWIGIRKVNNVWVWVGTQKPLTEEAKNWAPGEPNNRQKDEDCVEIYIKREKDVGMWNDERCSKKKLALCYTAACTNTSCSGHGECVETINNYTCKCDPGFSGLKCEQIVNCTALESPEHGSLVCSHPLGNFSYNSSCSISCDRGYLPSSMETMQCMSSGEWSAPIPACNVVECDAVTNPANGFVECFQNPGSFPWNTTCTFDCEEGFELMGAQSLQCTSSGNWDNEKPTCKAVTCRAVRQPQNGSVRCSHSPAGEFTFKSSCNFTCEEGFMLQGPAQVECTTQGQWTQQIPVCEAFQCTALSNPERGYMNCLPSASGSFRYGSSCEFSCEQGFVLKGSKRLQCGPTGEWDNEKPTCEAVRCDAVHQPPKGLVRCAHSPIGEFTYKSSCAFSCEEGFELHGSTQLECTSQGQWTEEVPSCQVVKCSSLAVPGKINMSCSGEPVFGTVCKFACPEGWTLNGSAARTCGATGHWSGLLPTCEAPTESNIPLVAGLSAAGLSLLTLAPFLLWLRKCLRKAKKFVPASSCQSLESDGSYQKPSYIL
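Test system: HUVEC; input: 3,000 HUVEC/well; measured by: immunofluorescence imaging; read-out: % PE-positive cells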
rRNA inh HTS: inhibits bacterial ribosomal RNA function over humanized ribosomes; E. coli WT GFP vs humanized-ribosome RFP mutants, fluorescence, 24 h; active compounds read low; DMSO median 0, no signal -100; GFP signal change (wild-type ribosome), % (concentration not given with the values); AID 720706; hit rate 1.6% among 350,000;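 active = significant combined selectivity score with lowered wild-type GFP, culture density cut under 30%, mutant RFP and density less affected; inactive = any of these conditions unmet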
GSIS activator: GLuc luminescence reporter in INS-1E cells, primary screen for activators of glucose-dependent secretion of insulin | AID 743287 | hit rate 0.61% among 370,000 | activation, % at 16.6 µM | INS-1E GLuc reporter insulin secretion, 2-3 h;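 active = lowest replicate activation of at least 40%, so every replicate reaches that level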;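 note: 0% = median of neutral control wells and 100% = median of IBMX positive control wells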
RAD54 branch: inhibitors of human RAD54 branch migration; Q92698; AID 602329; inhibition, % at 10.4 µM; RAD54 Holliday junction branch migration, FAM/BHQ fluorescence; hit rate 0.14% among 360,000;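 active = mean normalized replicate activity at least 40 and at least half of replicates scoring 40 or more; inconclusive = only one of the two criteria met; inactive = mean below 40 and under half of replicates reaching 40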;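 note: 0% = median of neutral control wells and 100% = median of positive control wells; inhibitors cause a drop in the FAM fluorescence signal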
MLL AF4-AF9 inh: blocks AF4 peptide binding to human AF9; inhibition, % at 10 µM; AID 651704; hit rate 0.47% among 350,000; P42568; AlphaScreen, biotin-AF4 peptide binding to FLAG-AF9;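 active = every replicate reaching a set inhibition limit, whatever the replicate mean, cut at about 25% in these data; inconclusive = mean inhibition reaches that limit but some replicates miss it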;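 note: 0% = plate neutral control median and 100% = total signal loss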
RAD52 anneal inh: blocks human RAD52 DNA annealing. inhibition, % at 18.7 µM. recombinant RAD52 DNA annealing, FRET fluorescence. P43351. hit rate 0.46% among 360,000;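 active = every replicate showing at least 50% inhibition; inconclusive = mean inhibition at least 50% but not in every replicate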
HepG2 cytotox: cytotoxic compounds in HepG2 cells; shares compounds with rRNA inh HTS; HepG2 viability, ATP luminescence, 72 h; activity change, negative = cytotoxicity, unspecified at 26 µM; 30 tested, under 10 active; AID 743480;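 active = compounds whose fitted half-maximal signal-loss concentration is at most twice their highest valid dose; inconclusive = flat curve with 30 to 70% signal loss, or poor fit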
AID977621: wild-type E. coli growth inhibition versus H69 humanized strain – H69 mutant RFP, wild-type GFP, cherry-pick, dose response; 1,900 tested, under 10 active; activity change, negative = inhibition at 50 µM; fluorescence, 24 h; AID 977621; shares compounds with rRNA inh HTS;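 active = Wild-type ribosome reporter drop at least double the humanized mutant ribosome reporter drop, growth loss under a set limit; inconclusive = no clear call, values can overlap the other calls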;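 note: wild-type GFP and H69 mutant RFP strains grown together 50/50 in each well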
AID977628: E. coli growth inhibition, wild-type GFP versus h24 humanized RFP strain, dose response, h24 mutant RFP vs wild-type GFP, cherry-pick; shares compounds with rRNA inh HTS; E. coli WT GFP strain growth, fluorescence, 24 h; activity change, negative = inhibition at 50 µM; 1,900 tested, under 10 active; AID 977628;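 active = compound lowering the normal-ribosome reporter at least twice as much as the humanized-ribosome reporter, growth loss under a set limit; inconclusive = no clear call, values can overlap the other calls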;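 note: wild-type GFP and h24 humanized RFP strains co-cultured 1 to 1 per well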
Numbers without * were called inactive; ? = inconclusive; nt = no result shown; ! = not confirmed by another sample.

SMILES	E-sel inducer	rRNA inh HTS	GSIS activator	RAD54 branch	MLL AF4-AF9 inh	RAD52 anneal inh	AID977621	AID977628	others
COCC(=O)N1[C@H](CO)[C@@H]2c3ccccc3N(C(=O)Nc3ccccc3F)C[C@@H]21	0	3	-1	-6	-2	8	nt	nt
Cc1nnn(C23CC4CC(CC(CC(=O)Nc5cccc(F)c5)(C4)C2)C3)n1	0	-8	-17	nt	1	7	nt	nt
COC(=O)CN1C(=S)N(c2ccc(F)cc2)C(=O)C1CC(=O)Nc1ccc(OC)cc1 (stereo unspecified)	0	-22*	-39	-7	nt	-7	nt	-13
CCOC(=O)c1c(NC(=O)Cn2cnc3sc(C)c(-c4ccccc4)c3c2=O)sc(C)c1C	1	5	-4	nt	-3	-27	nt	nt
O=C(Cc1cccc2ccccc12)Nc1ccccc1C(=O)O	-1	-35*	-5	11	nt	-2	-12	nt
COc1ccc(OC)c(S(=O)(=O)Nc2cccc3ccc(O)cc23)c1	nt	-32*	-10	nt	5	-7	-8.6	-14
O=S(=O)(Nc1ccccc1N1CCCCC1)c1cccs1	0	-33*	20	-1	-11	-12	-4.5	-8.4
COc1ccc(/C=C(\NC(=O)c2ccc([N+](=O)[O-])cc2)C(=O)NCCN2CCOCC2)cc1	nt	20	-10	8	1	-5	nt	nt
CC(C(=O)Nc1nc2ccccc2s1)n1cc([N+](=O)[O-])cn1 (stereo unspecified)	nt	-18*	-21	nt	-1	-12	-18	nt
O=S(=O)(Nc1ccc(-c2cnco2)cc1)c1ccccc1	7	-25*	20	nt	nt	-2	-11	nt
COc1ccc2c(c1)c1ncn(CCN3CCNCC3)c(=O)c1n2C	nt	-7	nt	nt	5	22	nt	nt
CC(NC(=O)c1c(N)[nH]c(C(=O)c2ccccc2)c1-c1ccccc1Br)c1cccc2ccccc12 (stereo unspecified)	1	-26*	-22	nt	-3	-15	4.6	-3
C[C@@H]1CCCCO[C@H](CN(C)C(=O)CCCN(C)C)[C@H](C)CN([C@@H](C)CO)C(=O)c2cc(NC(=O)Nc3cccc4ccccc34)ccc2O1	0	-36*	-6	10	16	30	nt	nt	HepG2 cytotox=15
CSCCC(NS(=O)(=O)c1ccccc1)C(=O)OCc1nc2ccsc2c(=O)[nH]1 (stereo unspecified)	nt	2	15	-5	-12	-7	nt	nt
C[C@@H]1CN([C@H](C)CO)C(=O)c2cc(NC(=O)C3CCCCC3)ccc2O[C@@H]1CN(C)C(=O)Nc1cccc2ccccc12	0	-4	-3	1	0	-1	nt	nt
COCC(=O)N(C)C[C@H]1Oc2ncc(-c3ccc(F)cc3)cc2C(=O)N([C@H](C)CO)C[C@H]1C	0	7	17	-17	0	-5	nt	nt
CC(C)(C)c1ccc2c(c1)C(c1ccc3c(c1)OCO3)CC(=O)O2 (stereo unspecified)	5	-25*	15	-15	-3	-16	-3.7	nt
CC(=O)Nc1nc(C)c(-c2csc(Nc3ccccn3)n2)s1	3	-20*!	18	nt	-15	4	0.27	nt
C[C@@H]1CCCCO[C@@H](CN(C)CC2CC2)[C@H](C)CN([C@@H](C)CO)C(=O)c2cc(NC(=O)Nc3ccc4c(c3)OCO4)ccc2O1	0	3	-14	7	?	35	nt	nt
O=C(NC1CCCCC1)C(c1cccc2ccccc12)n1c(=O)c(-c2ccco2)nc2ccccc21 (stereo unspecified)	1	-23*	-12	nt	3	-36	-17	-9.7
CCc1cc(C(=O)N2CCCC(C(=O)c3cccc4ccccc34)C2)n(C)n1 (stereo unspecified)	4	-26*	-13	nt	-3	-15	-6.8	nt
O=C(O)C[C@H]1C[C@H]2c3cc(NC(=O)Nc4ccccc4F)ccc3O[C@H]2[C@@H](CO)O1	0	5	22	5	-2	-3	nt	nt
O=C(Nc1cc(F)ccc1F)N[C@@H]1C=C[C@H](CC(=O)N2CCc3ccccc3C2)O[C@H]1CO	0	-11	-17	-3	-1	4	nt	nt
Cc1ccc(NC(=O)C2CCCN(c3ncnc4c3nc3n4CCCCC3)C2)cc1Cl (stereo unspecified)	nt	-18*	-5	14	2	-6	-0.089	?
C[C@@H]1CCCCO[C@H](CN(C)C(=O)CCC(F)(F)F)[C@@H](C)CN([C@H](C)CO)C(=O)c2cc(NS(=O)(=O)c3ccc(F)cc3)ccc2O1	nt	1	9	3	?	15	nt	nt
SMILES	E-sel inducer	rRNA inh HTS	GSIS activator	RAD54 branch	MLL AF4-AF9 inh	RAD52 anneal inh	AID977621	AID977628	others
CCN1[C@@H]2c3ccc(-c4ccccc4)c(=O)n3C[C@H]1[C@H](CO)[C@H]2C(=O)NCc1ccccc1	0	-1	2	4	0	1	nt	nt
CCN(c1ccccc1)S(=O)(=O)c1ccc(NC(=O)c2nc(S(C)(=O)=O)ncc2Cl)cc1	nt	nt	nt	1	nt	nt	nt	nt
COc1ccc(S(=O)(=O)N2CCOc3ccccc32)cc1	1	-22*	-9	3	-1	-7	0.4	-17
COc1ccc(C2=NO[C@@H]3C(=O)N(c4ccc(C)cc4C)C(=O)[C@H]23)cc1OC	nt	nt	nt	2	nt	nt	nt	nt
Cc1nn(Cc2cccc(F)c2)c(C)c1NC(=O)c1c(Cl)cnn1C	nt	-18*	nt	nt	-1	-7	-4.8	-0.98
Cc1noc(C)c1NC(=O)Nc1ccc2c(c1)C(=O)N([C@H](C)CO)C[C@@H](C)[C@H](CN(C)S(=O)(=O)c1cn(C)cn1)OCCCC[C@@H](C)O2	0	1	3	3	-2	-6	nt	nt
Cc1cccc(/C=N/n2c(-c3cc(-c4ccccc4)n[nH]3)n[nH]c2=S)c1	2	8	21	nt	3	3	nt	nt
CN1CCN(C(=O)C[C@@H]2C[C@H]3c4cc(NC(=O)c5ccc6c(c5)OCO6)ccc4O[C@H]3[C@@H](CO)O2)CC1	1	3	12	-7	-2	3	nt	nt
C[C@H](CO)N1C[C@H](C)[C@H](CN(C)S(C)(=O)=O)Oc2ccc(NC(=O)CCCCCC(=O)Nc3ccccc3N)cc2CC1=O	-5	8	6	5	-2	2	nt	nt
C[C@@H]1CN([C@@H](C)CO)S(=O)(=O)c2ccc(-c3cccc(F)c3)cc2O[C@@H]1CN(C)CC1CC1	-2	1	-7	2	2	9	nt	nt
COCC(C)NC(=O)c1nn(Cc2ccccc2)c(=O)c2ccccc12 (stereo unspecified)	nt	-13*	31	-5	1	-2	-18	-2.4
